The structures appear in SMILES notation. Where only a bound is given, the exact number is not on record here.

Experiment [1] relates to human macrophages. In words: CD163. The class given is cell-based. As to conditions: 10 nM, 24h; significant only for RvD1.
For experiment [2], the target named is recombinant human DRV1 (Homo sapiens, UniProt O75388). In words: Electrical cell substrate impedance sensing. It is filed as cell-based. As to conditions: for direction of impedance change: CHO cells expressing DRV1, concentration not stated. The procedure, abridged: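 GPR32- or mock-transfected CHO cells were seeded at 0.1×10^6 per well of an 8-well ECIS electrode array. Test compounds were added in serum-free medium at 100 nM–10 μM. Impedance across the monolayer was recorded every 4 s for 10 min at 37 °C. Tracings are representative of 3 independent experiments.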
recombinant human DRV1, sequence (O75388 whole entry): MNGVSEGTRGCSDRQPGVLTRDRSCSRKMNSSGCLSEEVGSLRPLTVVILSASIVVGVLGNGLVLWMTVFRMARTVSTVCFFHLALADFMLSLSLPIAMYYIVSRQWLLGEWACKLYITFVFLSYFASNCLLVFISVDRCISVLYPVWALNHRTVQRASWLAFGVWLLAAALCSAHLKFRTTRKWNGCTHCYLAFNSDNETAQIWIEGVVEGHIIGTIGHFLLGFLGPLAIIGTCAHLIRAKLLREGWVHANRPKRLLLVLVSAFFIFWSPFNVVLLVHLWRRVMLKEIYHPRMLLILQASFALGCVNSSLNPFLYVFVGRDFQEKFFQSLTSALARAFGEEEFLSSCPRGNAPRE

Experiment [3] deals with human macrophages. In words: Macrophage phagocytosis of serum-treated zymosan. The class given is cell-based. As to conditions: human MΦ; for phagocytosis of STZ, dose response: 0.1pM-10 nM, 15 min preincubation; for increase of phagocytosis of STZ above vehicle: 10 pM. The procedure, abridged: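 GM-CSF-differentiated human macrophages were plated at 50,000 cells/well in PBS++ and used 24 h later. Compounds (0.1 pM–10 nM) were added for 15 min at 37 °C, pH 7.45. FITC-labelled serum-treated zymosan was then added at 10:1 for 40 min at 37 °C. Extracellular signal was quenched with trypan blue and fluorescence read at Ex 493/Em 535 nm. Results are % above vehicle, triplicates from 3–4 donors, with curve fitting.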

Experiment [4] deals with DRV1-transfected macrophages. In words: Real-time phagocytosis of live E. coli, macrophages overexpressing DRV1/GPR32. The class given is cell-based, human. As to conditions: 10 nM. The procedure, abridged:
(§1)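 Macrophages were transfected with a human GPR32 expression vector or a mock vector (5 μg) using Jet-PEI. Cells were re-plated on chamber slides 48 h later and imaged 24 h after that in a stage-top incubator. Compound (10 nM) was given for 15 min at 37 °C, then BacLight Green-labelled E. coli at 50:1. Fluorescence was imaged every 10 min for 60 min, 4 fields/well at 40X. Results are % above vehicle from 3 donors.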

Experiment [5] concerns mock-transfected macrophages. In words: Real-time phagocytosis of live E. coli, mock-transfected macrophages. It is filed as cell-based, human. As to conditions: 10 nM. The procedure, abridged: as §1
Experiment [6] deals with T1, DRV1/GPR32 (Homo sapiens, UniProt O75388). The experiment can be described thus: GPR32 cAMP HTRF signaling assay. The class given is cell-based. As to conditions: for effect on forskolin-stimulated cAMP: forskolin 8 μM. In outline:
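CHO-K1 PathHunter GPR32 cells were seeded at 1,800 cells/well for 20 h, then stimulated with forskolin (8 μM final) plus Ro 20-1724 (100 μM final). Compounds were added as 1:3 dilutions (57 μM–1 nM final) for 30 min at 37 °C. cAMP was read by HTRF as the 665/615 nm ratio ×10,000. Forskolin alone set 0%; DMSO (0.57%) set −100%. Two experiments in triplicate.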
In general terms: TR-FRET usually uses a lanthanide donor and a delayed reading to cut background.

In experiment [7] the target is T1, DRV1/GPR32. In words: GPR32 PathHunter β-Arrestin Assay. It is filed as cell-based. In outline: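 CHO-K1 PathHunter GPR32 cells were grown with geneticin 800 μg/mL and hygromycin B 300 μg/mL, then seeded at 2,500 cells/well in 1536-well plates overnight. Compounds in DMSO were tested at 11 points (1:3, 57 μM–1 nM) for 90 min at 37 °C, then detection reagent was added for 1 h and luminescence read. DMSO (0.57%) set 0%; a 2-fold signal increase set 100%. Two experiments in triplicate.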

Experiment [8] concerns CHO-WT cells. The experiment can be described thus: ECIS in wild-type CHO cells. The class given is cell-based, Chinese hamster. As to conditions: 1μM.
[9] abbreviates: hGPR32/DRV1-transfected, 10 min.

T1 sequence (O75388 whole entry): as above

Consider `CC/C=C\C[C@H](O)/C=C/C=C\C=C\C=C\[C@@H](O)[C@@H](O)C/C=C\CCC(=O)O` [RvD1, 7S,8R,17S-trihydroxy-4Z,9E,11E,13Z,15E,19Z-docosahexaenoic acid, reference compound], for which the “increase of CD163 levels compared to vehicle” value (“increase of CD163 levels” for short) in experiment [1] was 25.7%. For the same compound, in experiment [2], the “direction of impedance change” value is given as “reduced impedance”. Besides, the impedance change entry in experiment [2] (CHO-hDRV1, 100 nM) is reported as “time-dependently reduced impedance”. In experiment [3], the “phagocytosis of STZ, dose response” value is listed as “dose-dependently increased phagocytosis” and the “increase of phagocytosis of STZ above vehicle” value (shortened to “increase … of STZ above vehicle”) is listed as ~ 60%. Also, in experiment [4] (DRV1-transfected, 20–30 min), the “increase of phagocytosis of E. coli above vehicle control” value is over 100%. In experiment [5] (20–30 min), the “increase of phagocytosis of E. coli above vehicle control” value is 30–40%.
For the compound `COc1cccc(C(=O)Nc2nnc(S(=O)(=O)N3CCOCC3)s2)c1` [C1A, 3-methoxy-N-(5-morpholin-4-ylsulfonyl-1,3,4-thiadiazol-2-yl)benzamide], the “increase of CD163 levels” value in experiment [1] is on record as 4.7%. Also, in experiment [6], a half-maximal response (EC50) required 380 nM and the “effect on forskolin-stimulated cAMP” value is given as “dose-dependently reduced forskolin-stimulated cAMP release”. Moreover, the EC50 in experiment [7] was 930 nM. For the same compound, the “direction of impedance change” value in experiment [2] is “increased impedance”. Moreover, the impedance change entry in experiment [2] (CHO-DRV1, 100 nM-10 μM) is reported as “dose-dependently elicited rapid changes in impedance”. Moreover, in experiment [3], the “phagocytosis of STZ, dose response” value was “enhanced phagocytosis in a dose-dependent manner” and the “increase … of STZ above vehicle” value is 35–40%. The “increase of phagocytosis of E. coli above vehicle control” value in experiment [4] (setting [9]) was over 70%. The “increase of phagocytosis of E. coli above vehicle control” value in experiment [5] (10 min) is ~ 15%.
With `COc1cccc(C(=O)Nc2cccc(-c3nc4ncccn4c3C)c2)c1` [C2B, 3-methoxy-N-[3-(3-methylimidazo[1,2-a]pyrimidin-2-yl)phenyl]benzamide], in experiment [6], the EC50 was found to be 190 nM and the “effect on forskolin-stimulated cAMP” value is “dose-dependently reduced forskolin-stimulated cAMP release”. In experiment [7], the EC50 was found to be 1170 nM. In experiment [2], the “direction of impedance change” value is on record as “increased impedance”. Besides, in experiment [2] (CHO-DRV1, 100 nM-10 μM), the impedance change result was “dose-dependently elicited rapid changes in impedance”.
On the same counts, the results for `O=C(Nc1nnc(S(=O)(=O)N2CCOCC2)s1)c1cccc(Br)c1` [C1B, 3-bromo-N-(5-morpholin-4-ylsulfonyl-1,3,4-thiadiazol-2-yl)benzamide] are 320 nM, “dose-dependently reduced forskolin-stimulated cAMP release”, 3790 nM, “increased impedance” and “dose-dependently elicited rapid changes in impedance”.
On to `COc1ccccc1N1CCN(CCN(C(=O)c2ccc(I)cc2)c2ccccn2)CC1` [pMPPI, 4-iodo-N-{2-[4-(2-methoxyphenyl)-1-piperazinyl]ethyl}-N-(2-pyridinyl)benzamide, reference compound], for which the “increase of CD163 levels” value in experiment [1] was found to be 20.0%. In experiment [6], the EC50 was found to be 2500 nM and the “effect on forskolin-stimulated cAMP” value is listed as “increased forskolin-stimulated cAMP release”. Moreover, the “β-arrestin activity” value in experiment [7] (dose response) is given as “not β-arrestin activities”. Also, the “direction of impedance change” value in experiment [2] is “reduced impedance”. Also, the impedance change entry in experiment [2] (CHO-DRV1 cells, 1μM) is listed as “reduced impedance”. In experiment [3], the “phagocytosis of STZ, dose response” value is on record as “enhanced phagocytosis in a dose-dependent manner” and the “increase … of STZ above vehicle” value is listed as “significantly less potent than pMPPF”. In addition, in experiment [8], the impedance change result is “did not give significant impedance changes”.
With `Cc1c(-c2cccc(NC(=O)c3ccc(F)c(F)c3)c2)nc2ncccn12` [C2A, 3,4-difluoro-N-[3-(3-methylimidazo[1,2-a]pyrimidin-2-yl)phenyl]benzamide], the “increase of CD163 levels” value in experiment [1] amounted to 13.3%. Besides, in experiment [6], it took 50 nM to reach a half-maximal effect (EC50) and the “effect on forskolin-stimulated cAMP” value was “dose-dependently reduced forskolin-stimulated cAMP release”. In experiment [7], the EC50 came out at 370 nM. Besides, in experiment [2], the “direction of impedance change” value was “increased impedance”. The impedance change result in experiment [2] (CHO-DRV1, 100 nM-10 μM) is given as “dose-dependently elicited rapid changes in impedance”. In experiment [3], the “phagocytosis of STZ, dose response” value is “enhanced phagocytosis in a dose-dependent manner” and the “increase … of STZ above vehicle” value is 35–40%. Further, the “increase of phagocytosis of E. coli above vehicle control” value in experiment [4] (setting [9]) is over 40%.
`COc1ccccc1N1CCN(CCN(C(=O)c2ccc(F)cc2)c2ccccn2)CC1` [pMPPF, 4-Fluoro-N-{2-[4-(2-methoxyphenyl)-1-piperazinyl]ethyl}-N-(2-pyridinyl)benzamide, reference compound]: the “increase of CD163 levels” value in experiment [1] was 13.7%. Further, the “effect on forskolin-stimulated cAMP” value in experiment [6] was “dose-dependently reduced forskolin-stimulated cAMP release”. The compound also displayed an EC50 in experiment [7] of 1160 nM. Moreover, the “β-arrestin signal increase above basal cell activity” value in experiment [7] (GPR32 β-arrestin cells, 11 concentrations 57 μM to 1 nM) is listed as ~ 30%. In experiment [2], the “direction of impedance change” value is recorded as “increased impedance”. Further, in experiment [2] (CHO-DRV1 cells, 1μM), the impedance change result is listed as “increased”. Further, in experiment [3], the “phagocytosis of STZ, dose response” value is reported as “enhanced phagocytosis in a dose-dependent manner” and the “increase … of STZ above vehicle” value was ~ 60%. For the same compound, the impedance change result in experiment [8] is listed as “did not give significant impedance changes”. Further, the “increase of phagocytosis of E. coli above vehicle control” value in experiment [4] (DRV1-transfected, 20–30 min) is over 50%.
Consider `NCCc1c[nH]c2ccc(O)cc12` [5-HT], for which, in experiment [3] (0.1–10 nM), the “phagocytosis of STZ” value is recorded as “did not significantly increase phagocytosis”.

The term EC50 denotes the concentration at which the effect is half-maximal. A higher EC50 goes with a need for much substance.
